# Shown are actives, neighbours in structure and some others; about 3.7% of the full set was active somewhere.
# NS3 helicase inh: inhibitors of HCV NS3 helicase, primary screen, biochemical, Cy5 molecular beacon fluorescence. inhibition, % at 10.9 µM. Hepatitis C virus NS3 helicase. NS3 helicase DNA unwinding. actives 0.56% (n = 290,000);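 active = inhibition above the mean of all tested compounds plus 3 SD, set per campaign, cut at about 35% in these data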
#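 assay system = NS3 helicase fragment of HCV | buffer or medium = MOPS pH 6.5, MgCl2, DTT, Tween20, BSA | timing = 60 min unwinding reaction at 25 °C after ATP addition | signal = Cy5 beacon fluorescence read at start and 1 h | read-out basis = % inhibition of unwinding | control set = low DMSO, high thioflavine S at 110 µM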
# rCAG RNA binder: binders of r(CAG) RNA repeats, primary screen, biochemical, fluorescence; r(CAG) RNA repeat, TO-PRO-1 dye displacement fluorescence; inhibition, % at 3 µM; actives 1.3% (n = 370,000); AID 651821, 2012;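 active = inhibition above the plate cutoff, the mean of all test compounds on that plate plus 3 SD, cut at about 35% in these data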;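 note: higher means more dye released from RNA so lower well fluorescence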
# TAAR1 antag: human TAAR1 antagonists, primary screen, Fluo-8 calcium fluorescence, CHO RD-HGA16 cells; inhibition, % at 3 µM; Trace amine-associated receptor 1 (Homo sapiens), Q96RJ0; AID 624466, 2012; antagonist; actives 1.5% (n = 360,000);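 active = inhibition above a per-plate cutoff, the mean inhibition of test compounds on that plate plus 3 SD, cut at about 49% in these data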
# Target sequence (Q96RJ0 whole entry, looked up): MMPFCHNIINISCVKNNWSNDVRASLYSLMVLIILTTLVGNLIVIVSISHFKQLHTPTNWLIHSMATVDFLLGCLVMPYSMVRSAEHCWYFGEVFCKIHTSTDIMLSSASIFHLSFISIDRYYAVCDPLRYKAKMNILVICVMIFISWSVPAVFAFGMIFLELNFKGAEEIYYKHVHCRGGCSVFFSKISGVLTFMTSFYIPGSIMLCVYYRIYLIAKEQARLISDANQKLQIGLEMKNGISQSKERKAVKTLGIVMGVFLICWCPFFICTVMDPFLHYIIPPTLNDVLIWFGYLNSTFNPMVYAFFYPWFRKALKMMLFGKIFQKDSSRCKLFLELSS
#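 test system = CHO RD-HGA16 cells bearing hTAAR1 | replication = singlicate | controls = DMSO-only wells and EC80 β-PEA-stimulated wells | reagent = EC80 β-phenethylamine stimulus | read-out basis = percent inhibition of PEA-evoked calcium signal, max/basal emission ratio | schedule = seeding 17-24 h prior, 75-min 37 °C, 30-min RT dye loading | signal = kinetic Fluo-8 calcium fluorescence measurement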
# core dimer inh: inhibitors of HCV core protein dimerization, primary screen, biochemical, TR-FRET, high-throughput | actives 0.33% (n = 300,000) | TR-FRET GST/Flag-core106 dimerization, 1536-well | inhibition, % at 5 µM | AID 1899, 2009;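 active = inhibition above the mean of all tested compounds plus 3 SD, set per screening campaign, cut at about 45% in these data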
#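 test system = GST/Flag-tagged HCV core106 proteins | probe or stimulus = Eu donor and XL665 acceptor anti-tag antibodies | times = compound-protein-antibody incubation 4 h at 22.5 °C | signal = TR-FRET, excitation 340 nm, emission 617 and 671 nm | measure = percent inhibition of core106 dimerization signal | controls = wells lacking GST-core106 and wells with excess unlabelled core106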
# TAAR1 agonist: human TAAR1 agonists, primary screen, Fluo-8 calcium fluorescence, CHO RD-HGA16 cells; Trace amine-associated receptor 1 (Homo sapiens), Q96RJ0; vehicle wells 0%, saturating PEA agonist 100%; activation, % at 3 µM; actives 0.99% (n = 360,000); AID 624467, 2012;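 active = activation above the mean activation of all test compounds in the run plus 3 SD, cut at about 38% in these data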
#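 System: CHO-derived RD-HGA16 cells with stable Gα16 and human TAAR1. Times: 17-24 h plating, Fluo-8 75 min 37 °C, 30 min RT. Measured by: calcium-sensitive Fluo-8 signal, excitation 470-495, emission 515-575 nm. Read-out basis: % activation relative to PEA EC100 response. Control set: DMSO and PEA EC100. Repeats: no replicates (n 1).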
# rCAG binder conf: small molecules binding CAG repeat RNA – biochemical, fluorescence, confirmation; inhibition, % at 3 µM; shares compounds with rCAG RNA binder; actives 70% (n = 4,300); r(CAG) RNA repeat, TO-PRO-1 dye displacement fluorescence;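 active = inhibition above a per-plate cutoff, the mean inhibition of sample wells plus 3 SD, cut at about 35% in these data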;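 note: loss of TO-PRO-1 fluorescence as compound displaces dye from 1x1 AA loop RNA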
# DNA CAG counter: displacement of TO-PRO-1 from CAG DNA duplex, counter-screen for rCAG RNA repeat binder project, biochemical, fluorescence, TO-PRO-1 dye, d(CAG) DNA oligo | shares compounds with rCAG RNA binder | d(CAG) DNA oligo TO-PRO-1 dye displacement | inhibition, % at 3 µM | actives 94% (n = 4,300) | AID 652068, 2013;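 active = inhibition above its plate's cutoff, the mean test-well inhibition plus 3 SD, cut at about 4.8% in these data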;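 note: hits displace the dye from DNA and so lower well fluorescence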
# A number is an active result; i = inactive; nt = no result given.
SMILES,NS3 helicase inh,rCAG RNA binder,TAAR1 antag,core dimer inh,TAAR1 agonist,rCAG binder conf,DNA CAG counter
COc1ccc(CNC(=O)CN(Cc2ccc(Cl)cc2)S(=O)(=O)c2ccccc2)cc1,i,i,i,i,i,nt,nt
O=C(Nc1ccccc1C(=O)O)c1cccc(NS(=O)(=O)c2ccc(Br)cc2)c1,i,81.4,i,i,i,68.4,26.5
CCOC(=O)Cc1c(C)nc2c(-c3cccc(Br)c3)c[nH]n2c1=O,i,72,i,i,i,47,15
CCN(CC)c1ccc(NC(=O)CSC(=O)c2ccccc2)cc1,nt,i,i,nt,i,nt,nt
CCNC(=O)N(C)[C@H]1C[C@H]2c3[nH]c4cccc(-c5cccc(F)c5)c4c3CCN2C(=O)[C@H]1[C@H](C)O,nt,i,nt,nt,nt,nt,nt
O=C(Nc1ccc(F)cc1)Nc1nnc(COc2ccccc2F)s1,i,63,i,i,i,38,27
COc1ccc(C(=O)O)cc1S(=O)(=O)Nc1cc(C(F)(F)F)ccc1N1CCCCC1,nt,46,i,nt,i,i,7.1
Cc1ccccc1CN1CCCCC(NC(=O)c2cccc(C(F)(F)F)c2)C1=O (configuration not stated),nt,i,nt,nt,nt,nt,nt
O=C(N/N=C/c1cccc(F)c1)c1cc(-c2ccco2)nc2ccccc12,40,45,i,74,i,41,26
CCOC(=O)c1sc(N=NC2=C(O)CCCC2=O)c(C(=O)OCC)c1C,i,56.9,i,i,i,i,16.6
CCCC[C@@H](CCCc1ccc(F)cc1)CCC(=O)N(c1ccccc1)c1ccccc1,nt,i,nt,nt,nt,nt,nt
O=C(Nc1ccc(F)cc1)OCc1cn(Cc2ccc(C(F)(F)F)cc2)nn1,nt,i,nt,nt,nt,nt,nt
CCCCn1c(=O)[nH]c2nc3cc(N)ccc3nc2c1=O,i,i,i,i,i,nt,nt
CCCC[C@H]1C2CC(OC(=O)Nc3ccccc3Cl)C(C2)[C@H]2CCCCN21 (some centres not stated),nt,i,nt,nt,nt,nt,nt
Cc1occc1-c1nnc(SCC(=O)Nc2ccc3ncccc3c2)n1-c1ccccc1,nt,i,nt,nt,nt,nt,nt
O=C(N/N=C/c1ccc(O)c(O)c1O)/C(=C/c1ccc([N+](=O)[O-])cc1)NC(=O)c1ccccc1,i,66,i,i,i,66,32
Cc1ccc(NC(=O)CSc2nnc(-c3cccnc3)n2Cc2ccco2)c(C)c1,nt,i,nt,nt,nt,nt,nt
COc1ccc(Cl)cc1NC(=S)N(Cc1ccc(C(=O)O)cc1)Cc1ccc(OC)c(OC)c1,i,50,i,i,i,48,15
Cc1cc(C)cc(N(CC(=O)Nc2cc(C)ccc2C)S(=O)(=O)c2c(C)[nH]c(=O)[nH]c2=O)c1,i,i,i,i,i,nt,nt
CC1CCN(c2ccc(C(=O)O)cc2NS(=O)(=O)c2ccc(Br)cc2)CC1,i,35,i,i,i,37,11
O=C(Nc1ccc(C(=O)O)cc1)/C(=C\C=C\c1ccccc1)NC(=O)c1ccc(Br)cc1,i,72,i,i,i,66,32
CCOC(=O)CC1=NN(c2ccccc2)C(=O)/C1=C\c1ccc(OC)cc1OC,i,65.1,i,i,i,i,5.3
C/C(=N\NC(=O)c1cc2ccccc2cc1O)c1cccs1,i,50,i,i,i,i,i
CC(C)c1ccc(NC(=O)CSc2nnc(-c3ccco3)n2C)cc1,nt,i,nt,nt,nt,nt,nt
NC(=O)Cc1nc(-c2ccccc2)cs1,i,i,i,i,i,nt,nt
Cc1[nH]c2ccc(OC(F)(F)F)cc2c1CCN1C(=O)c2ccc(C(=O)O)cc2C1=O,i,48,i,i,i,44,13
CCc1nnc(NS(=O)(=O)c2ccc(NC(=S)NC(=O)c3ccc(OC)c(OC)c3)cc2)s1,i,68,i,i,i,68,32
N#Cc1c(NC(=O)c2cccc(S(=O)(=O)Nc3ccc(C(=O)O)cc3)c2)sc2c1CCCC2,i,61,i,i,i,46,17

# Source: PubChem BioAssay (The Scripps Research Institute Molecular Screening Center)
